PubChem BioAssay AID588575 (Sanford-Burnham Center for Chemical Genomics, 2011)
Activity calls are given as the source filed them.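 Rule for the calls: active = IC50 at or below 20 µM; inactive = the rest.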

Biological target: Bcl-2-like protein 10 (Homo sapiens) (UniProt Q9HD36)
Assay: small molecules blocking Bcl-B/Bim BH3 binding – biochemical, fluorescence polarization, GST-Bcl-B, FITC-Bim, SAR follow-up (AID 588575)
Settings: GST-Bcl-B / FITC-Bim peptide
Method in brief: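 Assay system: purified GST-Bcl-B fusion, E. coli-expressed, missing ~20-residue C-terminal transmembrane segment. Buffer or medium: HEPES-KOH pH 7.5 buffer with Tween-20 and TCEP. Dosing: 10 concentrations, 2-fold steps. Times: Protein–compound preincubation 20 min, 4 °C, probe binding 10 min, RT. Measured by: fluorescence polarization at 485/530 nm. Evaluation: IC50 from sigmoidal dose-response curve fit.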

Chain of Bcl-2-like protein 10 (Homo sapiens) (Q9HD36 whole entry, looked up): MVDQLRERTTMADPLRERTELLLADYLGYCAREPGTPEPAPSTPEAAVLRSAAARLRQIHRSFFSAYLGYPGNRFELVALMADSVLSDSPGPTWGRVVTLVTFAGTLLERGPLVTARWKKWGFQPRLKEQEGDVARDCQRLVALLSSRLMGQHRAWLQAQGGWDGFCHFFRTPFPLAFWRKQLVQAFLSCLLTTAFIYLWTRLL

Question: With CC1(C)Cc2ccccc2-c2nc3nn[nH]n3c(=O)c21 as the compound, how does the IC50 read?
Answer: > 20 µM (inactive)

Question: O=c1c2cnc3ncnn3c2ccn1CCc1cnc[nH]1 was tested. Which IC50 did it give?
Answer: > 20 µM (inactive)

Question: How did the IC50 turn out when Cc1ccc2c(c1)-c1c(c(=O)n(Cc3ccccc3)c3nncn13)C1(CCCCC1)C2 was run?
Answer: 4.92 µM

Question: Cn1c(NCCO)nc2c(c1=O)C1(CCCCC1)Cc1ccccc1-2 was tested. Which IC50 did it give?
Answer: > 20 µM (inactive)

Question: For O=C1CC(c2ccccc2F)c2c(n3ncnc3[nH]c2=O)N1 (stereo not drawn), which IC50 is on record?
Answer: > 20 µM (inactive)

Question: With C=C(C)Cn1c(=O)c2c(n3nnnc13)-c1ccccc1CC21CCCC1 as the compound, how does the IC50 read?
Answer: > 20 µM (inactive)

Question: Which IC50 does the source give for COc1ccc(Cn2c(=O)c3c(n4nnnc24)-c2ccccc2CC32CCCC2)cc1 here?
Answer: 0.386 µM

Question: COc1ccc(Cn2c(=O)c3c(n4nnnc24)-c2cc(C)ccc2CC3(C)C)cc1 was tested. Which IC50 did it give?
Answer: 3.94 µM

Question: Which IC50 does the source give for Cc1ccc2c(c1)-c1c(c(=O)n(Cc3ccc(Cl)cc3)c3nncn13)C1(CCCCC1)C2 here?
Answer: > 20 µM (inactive)

Question: How did the IC50 turn out when Cc1ccc2c(c1)-c1c(c(=O)n(Cc3ccccc3)c3nnnn13)C(C)(C)C2 was run?
Answer: 5.77 µM

Question: c1ccc(OCc2nc3c4c(ncn3n2)-c2ccccc2CC42CCCC2)cc1 was tested. Which IC50 did it give?
Answer: > 20 µM (inactive)

Question: For C=C(C)Cn1c(=O)c2c(n3cnnc13)-c1ccccc1CC21CCCC1, which IC50 is on record?
Answer: > 20 µM (inactive)

Question: How did the IC50 turn out when O=c1c2c(n3cnnc3n1Cc1ccccc1)-c1ccccc1CC21CCCC1 was run?
Answer: 5.19 µM

Question: Which IC50 does the source give for COc1ccc2c(c1)-c1c(c(=O)n(Cc3ccccc3)c3nncn13)C1(CCCC1)C2 here?
Answer: > 20 µM (inactive)

Question: COc1ccc2c(c1)-c1c(c(=O)n(Cc3ccc(F)cc3)c3nnnn13)C(C)(C)C2 was tested. Which IC50 did it give?
Answer: > 20 µM (inactive)

Question: With O=c1c2cnc3nc(-c4ccccc4)nn3c2ccn1CCc1cnc[nH]1 as the compound, how does the IC50 read?
Answer: > 20 µM (inactive)

Question: For O=c1c2c(nc3[nH]ncn13)-c1ccccc1CC21CCCCC1, which IC50 is on record?
Answer: > 20 µM (inactive)

Question: How did the IC50 turn out when COc1ccc2c(c1)-c1c(c(=O)n(Cc3ccccc3)c3nnnn13)C(C)(C)C2 was run?
Answer: 4.03 µM

Question: With COc1ccc2c(c1)-c1c(c(=O)n(Cc3ccc(F)cc3)c3nncn13)C(C)(C)C2 as the compound, how does the IC50 read?
Answer: > 20 µM (inactive)

Question: With O=c1[nH]c(CN2CCOCC2)nc2c1C1(CCCC1)Cc1ccccc1-2 as the compound, how does the IC50 read?
Answer: > 20 µM (inactive)

Question: O=c1c2c(n3nnnc3n1Cc1ccccc1)-c1cc(F)ccc1CC21CCCCC1 was tested. Which IC50 did it give?
Answer: 0.775 µM

Question: Which IC50 does the source give for O=c1c2c(n3cnnc3n1Cc1ccc(Cl)cc1)-c1ccccc1CC21CCCC1 here?
Answer: 3.4 µM

Question: How did the IC50 turn out when CC1CC(=O)C2=C(C1)Nc1ncnn1C2c1cccnc1 (stereo not drawn) was run?
Answer: > 20 µM (inactive)

Question: For COc1ccc2c(c1)-c1c(c(=O)n(Cc3ccc(Cl)cc3)c3nnnn13)C1(CCCC1)C2, which IC50 is on record?
Answer: > 20 µM (inactive)

Question: Which IC50 does the source give for O=c1[nH]c(CN2CCCC2)nc2c1C1(CCCC1)Cc1ccccc1-2 here?
Answer: > 20 µM (inactive)

Question: With Cc1ccc2c(c1)-c1c(c(=O)n(Cc3ccccc3)c3nnnn13)C1(CCCCC1)C2 as the compound, how does the IC50 read?
Answer: 13.6 µM

Question: How did the IC50 turn out when O=c1c2c(nc3n1CCS3)-c1ccccc1CC21CCCCC1 was run?
Answer: > 20 µM (inactive)

Question: Which IC50 does the source give for O=C1CCCC2=C1C(c1cc(Br)ccc1F)n1ncnc1N2 (stereo not drawn) here?
Answer: > 20 µM (inactive)

Question: Which IC50 does the source give for CC1(C)Cc2ccccc2-c2c1c(=O)n(Cc1ccccc1)c1nncn21 here?
Answer: > 20 µM (inactive)

Question: How did the IC50 turn out when COc1ccc2c(c1)-c1c(c(=O)n(Cc3ccccc3)c3nnnn13)C1(CCCC1)C2 was run?
Answer: > 20 µM (inactive)

Question: With Cc1ccc2c(c1)-c1c(c(=O)n(Cc3ccc(F)cc3)c3nnnn13)C1(CCCCC1)C2 as the compound, how does the IC50 read?
Answer: 8.14 µM

Question: O=C1CC(c2ccc(F)cc2)CC2=C1C(c1cccc(Cl)c1)n1ncnc1N2 (stereo not drawn) was tested. Which IC50 did it give?
Answer: > 20 µM (inactive)

Question: With O=c1c2c(n3cnnc3n1C1CCCCC1)-c1ccccc1CC21CCCCC1 as the compound, how does the IC50 read?
Answer: > 20 µM (inactive)

Question: For O=c1c2c(nc3[nH]ncn13)-c1ccccc1CC21CCCC1, which IC50 is on record?
Answer: > 20 µM (inactive)

Question: Which IC50 does the source give for O=c1c2c(n3nnnc3n1Cc1ccccc1)-c1ccccc1CC21CCCCC1 here?
Answer: 4.15 µM

Question: With O=c1c2c(-c3ccccc3)n3ncnc3nc2ccn1-n1cnnc1 as the compound, how does the IC50 read?
Answer: > 20 µM (inactive)

Question: How did the IC50 turn out when O=c1c2ccccc2nc2n1C1(CCCC1)Cc1ccccc1-2 was run?
Answer: > 20 µM (inactive)

Question: Which IC50 does the source give for O=c1c2c(n3nnnc3n1Cc1ccccc1)-c1cc(F)ccc1CC21CCCC1 here?
Answer: > 20 µM (inactive)

Question: Which IC50 does the source give for COc1ccc(Cn2c(=O)c3c(n4cnnc24)-c2cc(C)ccc2CC3(C)C)cc1 here?
Answer: 8.29 µM

Question: With O=c1c2c(n3nnnc3n1-c1ccccc1)-c1ccccc1CC21CCCC1 as the compound, how does the IC50 read?
Answer: > 20 µM (inactive)

Question: With COc1ccc2c(c1)-c1c(c(=O)n(Cc3ccccc3)c3nncn13)C(C)(C)C2 as the compound, how does the IC50 read?
Answer: > 20 µM (inactive)

Question: With Cc1ccc2c(c1)-c1c(c(=O)n(Cc3ccc(F)cc3)c3nncn13)C1(CCCCC1)C2 as the compound, how does the IC50 read?
Answer: 0.6 µM

Question: For O=c1c2ccccc2nc2n1C1(CCCCC1)Cc1ccccc1-2, which IC50 is on record?
Answer: > 20 µM (inactive)

Question: Which IC50 does the source give for Cc1ccc2c(c1)-c1c(c(=O)n(Cc3ccccc3)c3nncn13)C(C)(C)C2 here?
Answer: > 20 µM (inactive)

Question: With O=c1[nH]c(NCCCO)nc2c1C1(CCCCC1)Cc1ccccc1-2 as the compound, how does the IC50 read?
Answer: > 20 µM (inactive)

Question: With Cn1c(=O)c2c(n3cnnc13)-c1ccccc1CC21CCCC1 as the compound, how does the IC50 read?
Answer: > 20 µM (inactive)

Question: Which IC50 does the source give for COc1ccc2c(c1)-c1c(c(=O)n(Cc3ccc(Cl)cc3)c3nnnn13)C(C)(C)C2 here?
Answer: > 20 µM (inactive)

Question: For Cn1c(=S)[nH]c2c(c1=O)C1(CCCCC1)Cc1ccccc1-2, which IC50 is on record?
Answer: > 20 µM (inactive)

Question: For O=c1c2c(-c3ccccc3)n3ncnc3nc2ccn1-c1ccccc1, which IC50 is on record?
Answer: > 20 µM (inactive)

Question: Which IC50 does the source give for Cc1ccc2c(c1)-c1c(c(=O)n(Cc3ccc(Cl)cc3)c3nnnn13)C1(CCCCC1)C2 here?
Answer: > 20 µM (inactive)

Question: For O=c1c2c(n3nnnc3n1Cc1ccccc1)-c1ccccc1CC21CCCC1, which IC50 is on record?
Answer: 3.34 µM

Question: For O=c1c2c(n3nnnc3n1Cc1ccc(F)cc1)-c1ccccc1CC21CCCC1, which IC50 is on record?
Answer: 1.56 µM

Question: Which IC50 does the source give for COc1ccc2c(c1)-c1c(c(=O)n(Cc3ccc(Cl)cc3)c3nncn13)C(C)(C)C2 here?
Answer: > 20 µM (inactive)

Question: O=c1c2c(n3nnnc3n1Cc1ccc(Cl)cc1)-c1ccccc1CC21CCCC1 was tested. Which IC50 did it give?
Answer: 2.11 µM

Question: CC1(C)CC(n2c(=S)[nH]c3c(c2=O)C2(CCCC2)Cc2ccccc2-3)CCO1 (stereo not drawn) was tested. Which IC50 did it give?
Answer: > 20 µM (inactive)

Question: With O=c1c2c(n3cnnc3n1Cc1ccccc1)-c1ccccc1CC21CCCCC1 as the compound, how does the IC50 read?
Answer: > 20 µM (inactive)

Question: For COc1ccc2c(c1)-c1c(c(=O)n(Cc3ccc(Cl)cc3)c3nncn13)C1(CCCC1)C2, which IC50 is on record?
Answer: > 20 µM (inactive)

Question: Which IC50 does the source give for CC1(C)Cc2ccccc2-c2c1c(=O)n(Cc1ccccc1)c1nnnn21 here?
Answer: > 20 µM (inactive)
